Test results from ChEMBL document CHEMBL1143960.
Active and inactive are the calls of the source. No cut-off for these calls is given here.

What was measured:
Assay type in all cases: functional, cell-based
[1] = tested on: PC-3M; assay: Effect on calcitonin-stimulated decrease in transepithelial resistance in human PC3M cells
Method in brief: (§1)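 PC-3M plated at confluency on Transwell filters (0.4 µm pores) in complete medium with 25 mM Hepes, pH 7.4. Cultured with or without CT (50 nM). TER measured in duplicate wells every 12 h with a voltohmmeter. Values blank-subtracted (filter plus bathing medium) and normalized to filter area.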

[2] = tested on: PC-3M; assay: Effect on paracellular permeability of human PC3M cells
Method in brief: (§2)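 PC-3M grown at confluency on Transwell filters in complete medium until TER developed. Tetramethylrhodamine-dextran (4 kDa, 1 mg/mL in HBSS) added to upper chamber, HBSS in lower.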

[3] = tested on: PC-3M; assay: Antiproliferative activity against human PC3M cells at 5 to 50 nM by MTT assay
[4] = tested on: PC-3M; assay: Anti-invasive activity against human PC3M cells at 50 nM
[5] = tested on: PC-3M; assay: Effect on baseline transepithelial resistance in human PC3M cells; method in brief: as §1
[6] = tested on: PC-3M; assay: Effect on paracellular permeability of calcitonin-treated human PC3M cells; method in brief: as §2
[7] = tested on: PC-3M; assay: Cytotoxicity against human PC3M cells at 50 nM by MTT assay

Structure (SMILES)	Activity [3]	Activity [4]	other results
CCNC(=O)O[C@H]1/C=C(\C)CC/C=C(\C)CC[C@@H](C(C)C)/C=C/[C@](C)(O)C1	Active	Active	Activity [1]: Active; Activity [2]: Active; Activity [5]: Active; Activity [6]: Active
C/C1=C\C[C@@H](O)/C(C)=C/[C@H](O)C[C@@](C)(O)/C=C/[C@H](C(C)C)CC1	–	Active	–
C/C1=C\[C@H](O)C[C@@](C)(O)/C=C/[C@H](C(C)C)C[C@@H](O)/C(C)=C/CC1	–	Active	Activity [7]: inactive
C/C1=C\[C@H](O)C[C@@](C)(O)/C=C/[C@H](C(C)C)CC/C(CO)=C/CC1	–	Active	–
C/C1=C\[C@H](OC(=O)NCCCl)C[C@@](C)(O)/C=C/[C@H](C(C)C)CC/C(C)=C/CC1	Active	Active	–
C/C1=C\CC/C(CO)=C/[C@H](O)C[C@@](C)(O)/C=C/[C@H](C(C)C)CC1	–	Active	–
C/C1=C\[C@H](OC(=O)NCc2ccccc2)C[C@@](C)(O)/C=C/[C@H](C(C)C)CC/C(C)=C/CC1	Active	Active	–
